# A selection: hits, their analogues and other compounds. The true share with any hit is near 1.9%.
# NPY-Y1 antag: NPY-Y1 receptor antagonists, primary screen, cell-based; HEK293-CNG Y1 cells, membrane potential fluorescence; NPY at EC95, then isoproterenol; inhibition, % at 3.6 µM; 200,000 compounds, 1% hits; Neuropeptide Y receptor type 1 (Homo sapiens), P25929;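 active = inhibition above the campaign mean inhibition of all tested compounds plus 3 SD, cut at about 20% in these data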;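 note: 0% = DMSO wells given NPY plus isoproterenol and 100% = isoproterenol alone without NPY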
# Target sequence (P25929 whole entry, looked up): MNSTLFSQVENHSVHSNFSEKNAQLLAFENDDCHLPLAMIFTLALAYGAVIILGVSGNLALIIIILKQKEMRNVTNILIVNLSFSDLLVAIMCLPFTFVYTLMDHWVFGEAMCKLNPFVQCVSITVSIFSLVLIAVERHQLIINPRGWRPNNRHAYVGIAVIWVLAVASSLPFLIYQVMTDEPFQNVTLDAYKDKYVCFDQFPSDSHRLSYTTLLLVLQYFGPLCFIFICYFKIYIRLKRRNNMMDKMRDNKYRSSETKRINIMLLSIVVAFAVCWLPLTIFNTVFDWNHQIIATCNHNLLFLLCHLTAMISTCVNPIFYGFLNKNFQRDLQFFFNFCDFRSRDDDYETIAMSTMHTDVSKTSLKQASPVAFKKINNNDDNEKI
#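 Material: HEK293 cells with Y1 receptor plus CNG channel; times: compound incubation 1 h at room temperature, readout 45 min post-stimulation; signal: fluorescence, membrane potential probe; read-out basis: fluorescence ratio normalized to % inhibition between controls; benchmarks: full-block control isoproterenol-only wells, zero-block control NPY plus isoproterenol wells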
# NPY-Y1 PAM-ag: NPY-Y1 receptor potentiators or agonists, primary screen, cell-based. NPY-Y1 expressing cells, potentiator/agonist activation. activation, % at 3.6 µM. 220,000 compounds, 0.37% hits; in the data active = activation above about 33%, passing the limit was not always enough;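 note: cells stimulated with NPY at EC10 then isoproterenol at EC100; 0% = low agonist plus stimulus and 100% = saturating agonist plus stimulus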
# NPY Y2 blocker: NPY-Y2 receptor antagonists, primary screen, cell-based | inhibition, % at 2.7 µM | NPY-Y2 expressing cells, antagonist mode | 140,000 compounds, 0.99% hits | Neuropeptide Y receptor type 2 (Homo sapiens), P49146; in the data active = inhibition above about 17%;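 note: 0% = vehicle with agonist challenge and 100% = reference antagonist with challenge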
# NPY2 pot ag: NPY-Y2 potentiators or agonists, primary screen, cell-based; Neuropeptide Y receptor type 2 (Homo sapiens), P49146; 220,000 compounds, 0.45% hits; activation, % at 3.6 µM; cells expressing NPY-Y2, potentiator/agonist read-out; in the data active = activation above about 27%;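 note: cells stimulated with NPY near EC25 plus isoproterenol at EC100; 0% = vehicle plus submaximal agonist and 100% = vehicle plus saturating agonist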
# NPY-Y1 antag ct: NPY-Y1 receptor antagonists, selectivity check, counter-screen for NPY-Y2 antagonist project, cell-based. 710 compounds, 19% hits. AID 1256, 2008. cell-based NPY-Y1 antagonism counterscreen. inhibition, % at 3.6 µM. shares compounds with NPY Y2 blocker;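 note: cells challenged with NPY then isoproterenol with cAMP sensed through a CNG channel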
# NPY2 antag conf: NPY-Y2 receptor antagonists, retest of hits, confirmation, HEK293-CNG cells, membrane potential fluorescence, triplicate | shares compounds with NPY Y2 blocker | HEK293 NPY-Y2 CNG channel | inhibition, % at 2.8 µM | 710 compounds, 32% hits | AID 1257, 2008;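 active = mean inhibition of triplicate wells above the hit cutoff set in the primary screen, cut at about 17% in these data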;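 note: 0% = DMSO with NPY challenge and 100% = BIIE0246 high control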
# NPY1 antag conf: NPY-Y1 receptor antagonists, retest of hits, confirmation, HEK293-CNG cells, membrane potential fluorescence, triplicate | AID 1254, 2008 | cAMP; NPY challenge against isoproterenol-raised cAMP | inhibition, % at 3.6 µM | shares compounds with NPY-Y1 antag | 1,200 compounds, 21% hits;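 note: 0% = vehicle with agonist plus stimulus and 100% = stimulus alone without agonist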
# NPY-Y2 antag ct: NPY-Y2 receptor antagonists, selectivity check, confirmation, counter-screen for NPY-Y1 antagonist project, HEK293-CNG cells, membrane potential fluorescence, triplicate. shares compounds with NPY-Y1 antag. 1,200 compounds, 28% hits. inhibition, % at 3.6 µM. antagonism; cells given NPY, then isoproterenol; in the data active = inhibition above about 17%;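 note: 0% = DMSO with agonist challenge and 100% = reference antagonist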
# * marks the source's active call; other numbers are inactive results; / = no result given; + = active, no number. Cut-off read from the data, not from the text of the source, unless noted: active = inhibition above about 20%; inactive = the rest.
SMILES,NPY-Y1 antag,NPY-Y1 PAM-ag,NPY Y2 blocker,NPY2 pot ag,others
CN1CCN(/N=C/c2c(O)n(Cc3ccc(F)cc3)c(=O)[nH]c2=O)CC1,/,-1,/,-6,
O=C(Nc1ccc(F)cc1)c1c(O)c2c(n(Cc3ccccc3)c1=O)CCCC2,-3,-1,2,2,
CN(C)CCCN=Cc1c(O)n(CCc2ccccc2)c(=O)[nH]c1=O,1,15,0,3,
O=C(CNC(=O)c1cccc(Cl)c1)Nc1ccc(Br)cc1C(=O)c1ccccc1,18,-38,23*,-3,NPY-Y1 antag ct=12;NPY2 antag conf=13
CCCC/C(C)=C/[C@@H](NP(=O)(c1ccccc1)c1ccccc1)c1ccccc1,14,-31,27*,-8,NPY-Y1 antag ct=23*;NPY2 antag conf=20*
CN(C)C(=O)Oc1noc2cc(Cl)ccc12,/,13,/,-3,
CCCCCSc1cc(OC)c(CCN)cc1OC,-4,53*,3,27,
O=C(c1ccco1)c1cn(Cc2ccc(Cl)cc2)c2ccccc12,33*,-64,17,-26,NPY1 antag conf=20*;NPY-Y2 antag ct=15
COc1ccccc1CCNC1CCC(C(C)(C)C)CC1 (stereo not drawn),29*,-56,30*,11,
Cc1cc(OCCN2CC2)c2ccccc2n1,/,15,/,-10,
Clc1ccc(COC(Cn2ccnc2)c2ccc(Cl)cc2Cl)cc1 (stereo not drawn),15,-47,22*,0,NPY-Y1 antag ct=19;NPY2 antag conf=18*
COc1ccc(C2NCc3ccc4c(c3-n3cccc32)OCO4)cc1O (stereo not drawn),18,-34,19*,-27,NPY-Y1 antag ct=21*;NPY2 antag conf=37*
CN1/C(=C\C=C\C2=[N+](C)c3ccc4ccccc4c3C2(C)C)C(C)(C)c2ccccc21,+,-558,+,-329,
CSc1ccc(CN2CCN(C(=O)COc3cccc(C)c3)CC2)cc1,-2,-13,/,-17,
N#Cc1ccccc1Cn1cc(C(=O)c2cccs2)c2ccccc21,5,-30,7,9,
O=C1C(=O)c2ccccc2-c2ccccc21,39*,-96,40*,-65,
CCCCCCn1c(O)c(C=NCCN2CCOCC2)c(=O)[nH]c1=O,1,-18,-1,-24,
Cc1ccc2c(c1)C1CN(C)CCC1N2C(=O)c1cn(-c2ccccc2)nc1-c1ccccc1 (stereo not drawn),70*,-36,/,-18,NPY1 antag conf=20;NPY-Y2 antag ct=25*
Cc1cccc(OP(=O)(NCc2ccccc2)Oc2cccc(C)c2)c1,7,-21,19*,-9,NPY-Y1 antag ct=18;NPY2 antag conf=6
CCn1ncc(/C=C2/CC3C4CC=C5CC(O)CCC5(C)C4CCC3(C)C2=O)c1C (stereo not drawn),-1,-17,1,8,
COc1ccccc1CCNC1CCCC(C)C1 (stereo not drawn),5,16,2,18,
O=[N+]([O-])c1ccc(N2CCOCC2)c2ccncc12,3,8,/,-14,
NC(=O)c1ccc(N=Nc2c(O)[nH]c(=O)[nH]c2=O)cc1,-3,-21,-1,8,
OCc1cnc[nH]1,-3,11,0,8,
CCN(CC)C(=O)N[C@H]1C[C@@H]2c3cccc4[nH]cc(c34)C[C@H]2N(C)C1,-11,84*,0,72*,
SMILES,NPY-Y1 antag,NPY-Y1 PAM-ag,NPY Y2 blocker,NPY2 pot ag,others
COc1ccc(Cc2nccc3cc(OC)c(OC)cc23)cc1OC,22*,-54,20*,-20,
CCCCCP(=O)(O)c1ccccc1,-1,-21,-3,0,
CCP(=S)(CC)c1ccc(N(C)C)cc1,3,10,/,-1,
Cc1ccc2c(c1)C1CN(C)CCC1N2C(=O)c1cccnc1Cl (stereo not drawn),/,15,/,-2,
Cc1nn(C)c(C)c1/C=C1/CC2C3CC=C4CC(O)CCC4(C)C3CCC2(C)C1=O (stereo not drawn),26*,-45,47*,-20,
O=P(NC(c1ccccc1)c1ccccc1)(Oc1ccccc1)Oc1ccccc1,21*,-15,38*,-18,
CCC(=NCc1ccco1)c1c(O)n(-c2ccccc2C)c(=O)[nH]c1=O,/,-25,/,-16,
CN1CCN(c2ccccc2N)CC1,5,16,0,-6,
CNP(=O)(Oc1ccccc1)OC12CC3CC(CC(C3)C1)C2 (stereo not drawn),6,1,/,-2,
CCC(=NCCC(c1ccccc1)c1ccccc1)c1c(O)n(C)c(=O)n(C)c1=O,-1,8,24*,16,NPY-Y1 antag ct=16;NPY2 antag conf=27*
O=C(N=Nc1c(O)[nH]c(=O)[nH]c1=O)C1COc2cc3ccccc3cc2O1 (stereo not drawn),25*,-13,/,-12,NPY1 antag conf=9;NPY-Y2 antag ct=8
Cc1cccc(NP(C)(=O)c2nc3c(s2)CCCC3)c1 (stereo not drawn),-2,-19,4,9,
Cn1c(O)c(C(=O)c2ccccc2)c(=O)n(C)c1=O,-1,4,0,-10,
CN(C)/C=C/C(=O)C(Cl)(Cl)Cl,-3,-11,/,0,
O=C1C(=O)c2cccc3cccc1c23,1,-15,3,16,
O=C(c1cccs1)c1cn(Cc2ccccc2Cl)c2ccccc12,16,-31,19*,-11,NPY-Y1 antag ct=21*;NPY2 antag conf=16
C=C1[C@@H](C)[C@H]2[C@H](Cc3ccccc3)NC(=O)[C@]23OC(=O)/C=C/[C@H](O)CCC[C@@H](C)C/C=C/[C@H]3[C@@H]1O,21*,19,/,30,
CCNC(=O)[C@H]1O[C@@H](n2cnc3c(N)ncnc32)[C@H](O)[C@@H]1O,145*,-21,/,-53,NPY1 antag conf=118*;NPY-Y2 antag ct=105*
c1ccc2c(c1)Sc1ccccc1N2CC1CN2CCC1CC2 (stereo not drawn),/,18,/,14,
COC(=O)[C@@H]1C[C@@]1(C)[C@@H](NP(=O)(c1ccccc1)c1ccccc1)c1ccccc1,30*,-14,17,0,NPY1 antag conf=18;NPY-Y2 antag ct=10
CN1C[C@H](CNC(=O)OCc2ccccc2)C[C@@H]2c3cccc4c3c(cn4C)C[C@H]21,15,-32,18*,-5,NPY-Y1 antag ct=7;NPY2 antag conf=14
O=C(Nc1cccnc1)c1c(O)c2c(n(Cc3ccccc3)c1=O)CCCC2,4,5,19*,12,NPY-Y1 antag ct=1;NPY2 antag conf=4
COC(=O)C1C=C2c3cccc4[nH]cc(c34)CC2N(C)C1 (stereo not drawn),/,3,/,-35,
